Structures can show the parent of a compound that is named as a salt. Marks after values point to notes of the source that are not given here.
What was measured:
rat TRPA1 = rat TRPA1 (Rattus norvegicus, UniProt Q6RI86); experiment: Two-electrode voltage clamp of Xenopus oocytes expressing rat TRPA1; assay type: cell-based; conditions: for effect on current in TRPA1-expressing oocytes: 300 µM; for current evoked by agonist alone, % of that evoked by 30 µM FFA: 3 µM agonist alone; for interaction with AITC, CA, or cold on channel activation: 30 µM fenamate with 3 µM AITC or CA, or 14°C; for EC50: nominally Ca2+-free bath
Sequence of rat TRPA1 (Q6RI86 whole entry): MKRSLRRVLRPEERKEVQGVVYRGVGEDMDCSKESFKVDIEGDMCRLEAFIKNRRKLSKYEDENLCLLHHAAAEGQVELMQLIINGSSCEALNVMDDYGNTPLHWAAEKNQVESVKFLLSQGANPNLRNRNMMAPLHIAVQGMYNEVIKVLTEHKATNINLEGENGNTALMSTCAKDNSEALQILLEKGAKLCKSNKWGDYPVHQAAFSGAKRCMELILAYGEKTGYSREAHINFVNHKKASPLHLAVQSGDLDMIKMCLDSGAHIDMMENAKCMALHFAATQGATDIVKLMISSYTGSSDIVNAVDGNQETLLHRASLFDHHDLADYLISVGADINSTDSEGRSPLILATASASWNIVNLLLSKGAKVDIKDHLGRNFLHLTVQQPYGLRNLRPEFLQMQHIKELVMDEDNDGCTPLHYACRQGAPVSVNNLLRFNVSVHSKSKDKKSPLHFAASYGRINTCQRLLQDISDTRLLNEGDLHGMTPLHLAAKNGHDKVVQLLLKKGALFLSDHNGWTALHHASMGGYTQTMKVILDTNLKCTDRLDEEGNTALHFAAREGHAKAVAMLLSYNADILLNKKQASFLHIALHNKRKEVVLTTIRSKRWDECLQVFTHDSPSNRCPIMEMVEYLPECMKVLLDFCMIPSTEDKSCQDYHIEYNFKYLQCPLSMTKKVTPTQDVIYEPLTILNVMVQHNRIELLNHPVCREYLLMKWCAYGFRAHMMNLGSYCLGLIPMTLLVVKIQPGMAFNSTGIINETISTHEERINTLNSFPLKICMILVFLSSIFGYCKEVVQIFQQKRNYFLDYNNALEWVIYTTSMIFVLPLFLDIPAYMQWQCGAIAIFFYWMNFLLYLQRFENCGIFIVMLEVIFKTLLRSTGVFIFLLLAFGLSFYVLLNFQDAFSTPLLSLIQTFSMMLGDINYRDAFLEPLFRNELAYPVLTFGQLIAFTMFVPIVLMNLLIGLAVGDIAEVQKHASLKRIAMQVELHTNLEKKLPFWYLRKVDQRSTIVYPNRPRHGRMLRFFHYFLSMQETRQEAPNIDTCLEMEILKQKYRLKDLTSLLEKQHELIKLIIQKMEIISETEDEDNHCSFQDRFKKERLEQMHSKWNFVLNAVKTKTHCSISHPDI

[1] = biological target: T1, human TRPA1 endogenously expressed in WI-38 fibroblasts (Homo sapiens, UniProt O75762); experiment: Fluo4 [Ca2+]i assay in WI-38 fibroblasts; assay type: cell-based; conditions: for agonist effect on Fluo4 fluorescence ([Ca2+]i) in WI-38 cells: 300 µM; for effect of antagonist on response to AITC / effect of antagonist preincubation on response to FFA: antagonist 20 µM; for effect of antagonist on response to AITC: AITC 33 µM; for effect of antagonist preincubation on response to FFA: FFA 33 µM; for antagonist effect on the response induced by FFA or AITC: 100 µM added 2 min before the agonist, data not shown
T1 sequence (O75762 whole entry): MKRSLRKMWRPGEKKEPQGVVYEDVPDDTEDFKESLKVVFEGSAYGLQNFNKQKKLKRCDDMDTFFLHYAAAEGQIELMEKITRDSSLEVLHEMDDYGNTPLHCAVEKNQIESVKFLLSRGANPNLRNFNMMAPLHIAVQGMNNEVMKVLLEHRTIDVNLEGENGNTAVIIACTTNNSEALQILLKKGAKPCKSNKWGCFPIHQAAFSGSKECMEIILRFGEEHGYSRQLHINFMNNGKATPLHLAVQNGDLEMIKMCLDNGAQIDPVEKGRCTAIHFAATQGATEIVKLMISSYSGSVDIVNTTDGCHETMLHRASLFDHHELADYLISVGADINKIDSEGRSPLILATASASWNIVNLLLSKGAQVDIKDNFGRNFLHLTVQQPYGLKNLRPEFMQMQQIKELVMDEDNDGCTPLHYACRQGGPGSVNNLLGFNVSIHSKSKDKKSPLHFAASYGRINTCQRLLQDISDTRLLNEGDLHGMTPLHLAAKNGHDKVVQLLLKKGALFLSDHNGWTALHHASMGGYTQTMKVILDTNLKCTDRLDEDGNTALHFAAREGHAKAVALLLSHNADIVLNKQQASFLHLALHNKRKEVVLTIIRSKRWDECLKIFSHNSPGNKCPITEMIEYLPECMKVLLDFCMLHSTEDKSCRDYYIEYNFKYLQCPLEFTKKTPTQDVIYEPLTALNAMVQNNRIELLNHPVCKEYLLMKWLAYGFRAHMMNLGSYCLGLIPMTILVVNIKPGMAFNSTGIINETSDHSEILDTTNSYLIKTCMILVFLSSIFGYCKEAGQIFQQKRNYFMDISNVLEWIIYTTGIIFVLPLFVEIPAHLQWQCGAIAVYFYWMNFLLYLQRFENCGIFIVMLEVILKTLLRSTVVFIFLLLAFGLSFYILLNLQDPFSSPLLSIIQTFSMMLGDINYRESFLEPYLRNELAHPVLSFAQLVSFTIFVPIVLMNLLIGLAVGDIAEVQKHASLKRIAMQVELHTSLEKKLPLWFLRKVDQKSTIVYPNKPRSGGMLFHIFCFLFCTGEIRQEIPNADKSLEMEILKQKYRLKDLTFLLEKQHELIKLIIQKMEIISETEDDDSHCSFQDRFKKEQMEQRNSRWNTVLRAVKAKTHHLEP

human TRPA1 = human TRPA1 (Homo sapiens, UniProt O75762); experiment: Fluo4 [Ca2+]i assay in HEK-A1 cells; assay type: cell-based; conditions: for nH (Hill coefficient): HEK-A1 cells
Sequence of human TRPA1 (O75762 whole entry): as above

HEK293 cells = experiment: Fluo4 [Ca2+]i assay in parental HEK293 cells; assay type: cell-based; conditions: 300 µM
In short: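 Wild-type HEK293 cells in DMEM (4.5 mg/ml glucose, 10% heat-inactivated FBS, penicillin/streptomycin), plated on polyornithine-treated wells for 14–18 hrs. Loaded with Fluo4-AM (2 µM, 60 min, 37°C) in ECS with 2 mM probenecid, then washed. Test compound was given robotically at 300 µM final. Fluorescence was read on a plate reader at ex 494/em 525 nm, 0.67 Hz, 20–25°C.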

[2] = biological target: human TRPA1 Cys621Ser, Cys641Ser and Cys665Ser triple mutant (Homo sapiens, UniProt O75762, C621S/C641S/C665S); experiment: Currents of human TRPA1 triple cysteine mutant; assay type: cell-based; conditions: HH, unpublished results
Sequence of human TRPA1 Cys621Ser, Cys641Ser and Cys665Ser triple mutant (O75762 whole entry C621S/C641S/C665S): as the sequence (O75762 whole entry) above, with C621S, C641S, C665S counted along it

[3] = tested on: TRPA1 channels heterologously expressed in mammalian cells and Xenopus oocytes; conditions: read-out: EC50 reported in the literature; as low as; cited from earlier work
[4] = biological target: T1, human TRPA1 endogenously expressed in WI-38 fibroblasts; experiment: Whole-cell recordings of WI-38 cells; assay type: cell-based; conditions: ruthenium red 30 µM in the bath
In short: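 WI-38 cells grown in MEM with 10% heat-inactivated FBS and penicillin/streptomycin at 37°C, 5% CO₂. Cells were detached with 0.05% trypsin plus 0.53 mM EDTA in Ca²⁺/Mg²⁺-free HBSS for 5–10 min, held at 37°C, then settled on polyornithine-coated coverslips for 3–5 min before perfusion. Whole-cell voltage clamp was sampled at 5 kHz, with 100 ms ramps from −100 to +100 mV (holding −60 mV) applied every 0.5 s.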

SMILES	effect on current in TRPA1-expressing oocytes (rat TRPA1)	EC50 [1] [µM]	agonist effect on Fluo4 fluorescence ([Ca2+]i) in WI-38 cells [1]	nH (Hill coefficient) ([1]; WI-38 cells)	effect on Fluo4 fluorescence in HEK293 cells (HEK293 cells)	also measured
CC(C(=O)O)c1ccc(-c2ccccc2)c(F)c1 (racemic) [flurbiprofen, (±)-flurbiprofen]	caused current increases	342 ± 6	increased the Fluo4 fluorescence	1.5 ± 0.1	little effect	EC50 (human TRPA1): 310 ± 66 µM; nH (Hill coefficient) (human TRPA1): 2.0 ± 0.3
NCCOB(c1ccccc1)c1ccccc1 [2APB, 2-aminoethoxydiphenyl borate]						concentration-response curve in triple cysteine mutant [2]: right-shifted
C=CCN=C=S [AITC, allyl isothiocyanate]			rapid fluorescence increase	1.0 ± 0.1		current evoked by agonist alone, % of that evoked by 30 µM FFA (rat TRPA1; +100 mV): 45 ± 14%; current evoked by agonist alone, % of that evoked by 30 µM FFA (rat TRPA1; −100 mV): 51 ± 10%; nH (Hill coefficient) (human TRPA1): 0.8 ± 0.1; EC50 [3]: 5 µM
CC(=C\c1ccc(Cl)cc1)/C(C)=N/O [AP-18]						effect of antagonist on response to AITC [1]: blocked; effect of antagonist preincubation on response to FFA [1]: inhibited
O=C/C=C/c1ccccc1 [CA, cinnamaldehyde]		400 ± 41	rapid fluorescence increase	0.9 ± 0.1		current evoked by agonist alone, % of that evoked by 30 µM FFA (rat TRPA1; +100 mV): 44 ± 16%; current evoked by agonist alone, % of that evoked by 30 µM FFA (rat TRPA1; −100 mV): 45 ± 8%; EC50 [3]: 6.5 µM
CC(C)c1ccc(NC(=O)Cn2cnc3c2c(=O)n(C)c(=O)n3C)cc1 [HC-030031]						effect of antagonist on response to AITC [1]: blocked; effect of antagonist preincubation on response to FFA [1]: inhibited
Cc1cccc(Nc2ccccc2C(=O)O)c1C [MFA, mefenamic acid]			increased the Fluo4 fluorescence	1.5 ± 0.2	little effect	interaction with AITC, CA, or cold on channel activation (rat TRPA1): positive synergistic effects
O=C(O)c1cccnc1Nc1cccc(C(F)(F)F)c1 [NFA, niflumic acid]		28 ± 3	increased the Fluo4 fluorescence	1.4 ± 0.2	little effect	threshold of activation (rat TRPA1): 10 to 30 µM; interaction with AITC, CA, or cold on channel activation (rat TRPA1): positive synergistic effects; Hill co-efficient at +100 mV (rat TRPA1; +100 mV): 2.6 ± 0.3; EC50 (rat TRPA1; EC50 for current activation at +100 mV, +100 mV): 240 ± 12 µM; EC50 (rat TRPA1; EC50 for current activation at −100 mV, −100 mV): 540 ± 27 µM; Hill co-efficient at −100 mV (rat TRPA1; −100 mV): 2.1 ± 0.2
CC(=O)Oc1ccccc1C(=O)O [acetylsalicylic acid, Acetylsalicylic acid]			did not act as agonists			
C=CC=O [acrolein]			rapid fluorescence increase	1.0 ± 0.1		EC50 [3]: 0.8 µM
O=C(O)Cc1ccccc1Nc1c(Cl)cccc1Cl [diclofenac, Diclofenac sodium salt]	caused current increases		increased the Fluo4 fluorescence	1.3 ± 0.2	little effect	
CC1CCC(C(C)C)C(O)C1 (stereo not drawn) [menthol]						concentration-response curve in triple cysteine mutant [2]: right-shifted
N.N.N.N.N.N.N.N.N.N.N.N.N.N.[Cl-].[Cl-].[Cl-].[Cl-].[Cl-].[Cl-].[O-2].[O-2].[Ru+3].[Ru+3].[Ru+4] [ruthenium red]						effect of antagonist on response to AITC [1]: blocked; IC50 ([1]; read-out: IC50 for inhibition of the response to FFA, curve not shown): 2.1 µM; effect on FFA-induced whole-cell currents [4]: completely abolished

The next lines start with results.

effect on current in TRPA1-expressing oocytes (rat TRPA1)	EC50 [1] [µM]	agonist effect on Fluo4 fluorescence ([Ca2+]i) in WI-38 cells [1]	nH (Hill coefficient) ([1]; WI-38 cells)	SMILES	effect on Fluo4 fluorescence in HEK293 cells (HEK293 cells)	also measured
		did not act as agonists		CC(C)Cc1ccc([C@H](C)C(=O)O)cc1 [ibuprofen, (S)-(+)-ibuprofen]		
caused current increases	470 ± 54	increased the Fluo4 fluorescence		COc1ccc2c(c1)c(CC(=O)O)c(C)n2C(=O)c1ccc(Cl)cc1 [indomethacin]	little effect	nH (Hill coefficient), fixed to make the fit ([1]; WI-38 cells, nH was fixed to 1.5): 1.5 ^b
very weak activator	> 500	increased the Fluo4 fluorescence		CC(C(=O)O)c1cccc(C(=O)c2ccccc2)c1 (stereo not drawn) [ketoprofen, Ketoprofen]	little effect	
did not have an effect		fail to activate		O=C(c1ccccc1)c1ccc2n1CCC2C(=O)O (stereo not drawn) [ketorolac, ketorolac tromethamine salt]		antagonist effect on the response induced by FFA or AITC [1]: do not act as antagonists
did not have an effect		fail to activate		COc1ccc2cc([C@H](C)C(=O)O)ccc2c1 [naproxen, (S)-naproxen]		antagonist effect on the response induced by FFA or AITC [1]: do not act as antagonists
	157 ± 8	rapid fluorescence increase	1.1 ± 0.1	COC(=O)C1=C(C)NC(C)=C(C(=O)OC)C1c1ccccc1[N+](=O)[O-] [nifedipine]		EC50 (human TRPA1): 140 ± 23 µM; nH (Hill coefficient) (human TRPA1): 1.0 ± 0.1; EC50 [3]: 0.4 µM
